Assay results as given in ChEMBL document CHEMBL1240482, “Synthesis and antiproliferative evaluation of certain indeno[1,2-c]quinoline derivatives. Part 2” (J Med Chem, 2010).
pIC50: −log10 of the molar value. Activity calls are given as the source filed them. The rule behind the calls is not given here.

Columns and labels:
[1] = Cytotoxicity against human BT-483 cells after 48 hrs by MTT assay; format: functional; conditions: BT-483, 48 h
Procedure, shortened: (§1)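 Cells grown in DMEM with 10% FBS at 37 °C and 5% CO2, seeded at 5 × 10^3 per well and allowed 24 h before drug. Serial dilutions from DMSO stocks applied for 48 h. MTT (2 mg/mL in PBS) added for 2 h, formazan dissolved in DMSO, absorbance read at 570 nm. GI50 interpolated by linear regression from at least three points in the 20-80% range; three independent experiments.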

[2] = Inhibition of human topoisomerase 2 assessed as decrease in pBR322 mobility on agarose gel by electrophoresis
Procedure, shortened: (§2)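 Enzyme preincubated with compound before DNA addition; reaction run 30 min at 37 °C and stopped with SDS. Products resolved on 1% agarose, stained with ethidium bromide, quantified by densitometry.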

[3] = biological target: T1, DNA topoisomerase 1 (Homo sapiens) (UniProt P11387); assay: Inhibition of human topoisomerase 1 assessed as decrease in pBR322 mobility on agarose gel at 10 uM by electrophoresis; procedure, shortened: as §2
T1 sequence (whole entry): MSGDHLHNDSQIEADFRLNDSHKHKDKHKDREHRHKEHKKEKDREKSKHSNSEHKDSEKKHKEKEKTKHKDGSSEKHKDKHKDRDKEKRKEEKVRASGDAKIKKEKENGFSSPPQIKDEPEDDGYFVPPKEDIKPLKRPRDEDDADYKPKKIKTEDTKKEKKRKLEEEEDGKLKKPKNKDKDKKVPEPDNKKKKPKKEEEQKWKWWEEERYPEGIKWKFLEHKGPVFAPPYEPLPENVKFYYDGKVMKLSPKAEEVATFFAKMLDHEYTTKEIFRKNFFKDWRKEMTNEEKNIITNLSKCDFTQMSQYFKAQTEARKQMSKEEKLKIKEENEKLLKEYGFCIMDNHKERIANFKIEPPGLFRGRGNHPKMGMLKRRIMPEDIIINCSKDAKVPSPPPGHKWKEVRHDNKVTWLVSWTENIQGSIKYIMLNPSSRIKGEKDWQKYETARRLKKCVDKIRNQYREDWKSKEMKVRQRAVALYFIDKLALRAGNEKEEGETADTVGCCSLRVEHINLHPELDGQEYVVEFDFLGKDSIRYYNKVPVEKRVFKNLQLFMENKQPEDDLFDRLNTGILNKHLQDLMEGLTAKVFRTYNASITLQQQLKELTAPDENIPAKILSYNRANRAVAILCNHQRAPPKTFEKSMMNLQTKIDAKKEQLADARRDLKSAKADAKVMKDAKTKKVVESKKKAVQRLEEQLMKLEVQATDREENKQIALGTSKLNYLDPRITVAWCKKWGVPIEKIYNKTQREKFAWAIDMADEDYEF

SAS [4] = assay: Selectivity index, ratio of IC50 for human Detroit 551 cells to IC50 for human SAS cells; format: functional
DNA topoisomerase 1 = biological target: T2, DNA topoisomerase 1 (Homo sapiens, UniProt P11387); assay: Inhibition of human topoisomerase 1 assessed as decrease in pBR322 mobility on agarose gel by electrophoresis; procedure, shortened: as §2
T2 sequence (P11387 whole entry): T1 sequence (whole entry)

SAS [5] = assay: Cytotoxicity against human SAS cells after 48 hrs by MTT assay; format: functional; procedure, shortened: as §1
Homo sapiens = species on record: Homo sapiens; assay: Inhibition of human topoisomerase 2 assessed as decrease in pBR322 mobility on agarose gel at 10 uM by electrophoresis; procedure, shortened: as §2
PC-3 = assay: Cytotoxicity against human PC3 cells after 48 hrs by MTT assay; format: functional; conditions: PC-3, 48 h; procedure, shortened: as §1
Detroit 551 [6] = assay: Selectivity index, ratio of IC50 for human Detroit 551 cells to IC50 for human BT-483 cells; format: functional
Nucleic Acid = assay: Binding affinity to pBR322; format: nucleic-acid assay; conditions: Escherichia coli
Detroit 551 [7] = assay: Selectivity index, ratio of IC50 for human Detroit 551 cells to IC50 for human A549 cells; format: functional
HeLa [8] = assay: Cytotoxicity against human HeLa cells after 48 hrs by MTT assay; format: functional; procedure, shortened: as §1
[9] = Cytotoxicity against human Detroit 551 cells after 48 hrs by MTT assay; format: cell-based; procedure, shortened: as §1
Detroit 551 [10] = assay: Selectivity index, ratio of IC50 for human Detroit 551 cells to IC50 for human PC3 cells; format: functional
HeLa [11] = assay: Selectivity index, ratio of IC50 for human Detroit 551 cells to IC50 for human HeLa cells; format: functional
Detroit 551 [12] = assay: Selectivity index, ratio of IC50 for human Detroit 551 cells to IC50 for human SKHep cells; format: functional
[13] = Cytotoxicity against human SKHep cells after 48 hrs by MTT assay; format: functional; procedure, shortened: as §1
A549 = assay: Cytotoxicity against human A549 cells after 48 hrs by MTT assay; format: functional; conditions: A549, 48 h; procedure, shortened: as §1

pIC50 [2] | inhibition [3] [%] | pIC50 (DNA topoisomerase 1) | inhibition (Homo sapiens) [%] | Activity (Nucleic Acid) | SMILES | GI50 [1] [µM] | RatioGI50 (SAS [4]) | GI50 (SAS [5]) [µM] | GI50 (PC-3) [µM] | RatioGI50 (Detroit 551 [6]) | RatioGI50 (Detroit 551 [7]) | GI50 (HeLa [8]; read-out: GI50) [µM] | GI50 (HeLa [8]; read-out: pGI50 (converted)) [µM] | GI50 at 48 h [9] [µM] | RatioGI50 (Detroit 551 [10]) | RatioGI50 (HeLa [11]) | RatioGI50 (Detroit 551 [12]) | GI50 [13] [µM] | GI50 (A549) [µM]
5.19 | 67 | 5.09 | 80 | Active | COc1ccc2c(c1)/C(=N\OCCN1CCCC1)c1c-2cnc2ccccc12 | 3.11 | 5.29 | 1.19 | 2.32 | 2.02 | 4.08 | 0.45 | 0.447 | 6.29 | 2.71 | 13.98 | 4.17 | 1.51 | 1.54
5.00 | 28 | 4.78 | 50 | Active | COc1ccc2c(c1)/C(=N\OCCN1CCCCC1)c1c-2cnc2ccccc12 | 5.17 | 0.88 | 7.18 | 6.38 | 1.22 | 0.74 | 2.67 | 2.69 | 6.3 | 0.99 | 2.36 | 1.2 | 5.26 | 8.48
4.99 | 73 | 5.13 | 46 | Active | COc1ccc2c(c1)/C(=N\OCCN(C)C)c1c-2c(O)nc2ccccc12 | 4.04 | 8.73 | 1.1 | 5.34 | 2.38 | 9.6 | 0.23 | 0.229 | 9.6 | 1.8 | 41.74 | 3.75 | 2.56 | 1
